Measurements taken from ChEMBL document CHEMBL1156838, “Utilization of the 1,2,3,5-thiatriazolidin-3-one 1,1-dioxide scaffold in the design of potential inhibitors of human neutrophil proteinase 3” (Bioorg Med Chem, 2010).
The source made the active and inactive calls. The rule behind the calls is not given here.

Experiments:
[1] = biological target: T1, Neutrophil elastase (Homo sapiens) (UniProt P08246); experiment: Inhibition of human neutrophil elastase
T1 sequence (whole entry): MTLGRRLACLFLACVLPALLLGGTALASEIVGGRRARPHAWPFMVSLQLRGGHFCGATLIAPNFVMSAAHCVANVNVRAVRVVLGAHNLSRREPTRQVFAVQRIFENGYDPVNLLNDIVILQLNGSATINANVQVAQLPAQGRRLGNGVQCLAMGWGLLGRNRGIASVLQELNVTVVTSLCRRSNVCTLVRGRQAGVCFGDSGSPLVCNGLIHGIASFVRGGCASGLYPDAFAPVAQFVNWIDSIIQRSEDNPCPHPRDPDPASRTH
Outline: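 Human elastase (final 70 nM; added from a stock in 0.05 mM sodium acetate/0.5 M NaCl pH 5.50) in 0.1 M HEPES/0.5 M NaCl pH 7.25 at 25 °C. Substrate was methoxysuccinyl-Ala-Ala-Pro-Val p-nitroaniline, with single inhibitor level from DMSO. […] read for 2 min against a DMSO-only hydrolysis control. % inhibition = (1 − v/vo)×100, mean of duplicate or triplicate runs.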

[2] = biological target: T2, Myeloblastin (Homo sapiens) (UniProt P24158); experiment: Inhibition of human neutrophil proteinase 3
T2 sequence (whole entry): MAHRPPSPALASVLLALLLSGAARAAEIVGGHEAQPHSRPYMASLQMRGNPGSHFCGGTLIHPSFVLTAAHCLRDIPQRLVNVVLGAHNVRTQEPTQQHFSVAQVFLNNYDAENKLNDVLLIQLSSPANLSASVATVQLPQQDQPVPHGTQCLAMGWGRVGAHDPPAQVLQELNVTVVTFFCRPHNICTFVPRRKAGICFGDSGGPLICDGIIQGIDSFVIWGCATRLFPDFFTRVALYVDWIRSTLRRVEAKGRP
Outline: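 Human proteinase 3 (final 34.5 nM; added from a stock in 0.1 M phosphate pH 6.50) in 0.1 M HEPES/0.5 M NaCl pH 7.25 at 25 °C. Thiobenzyl ester substrate Boc-Ala-Ala-NVa-SBzl, with 5,5′-dithio-bis(2-nitrobenzoic acid) from DMSO and single inhibitor level from DMSO. Absorbance followed at […] for 2 min against an uninhibited hydrolysis control. % inhibition = (1 − v/vo)×100, duplicate or triplicate mean.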

Row | SMILES | inhibition [1] | inhibition [2]
1 | CCN1CN(Cc2cccc(NC(=O)c3cccc(OC)c3)c2)S(=O)(=O)N1CC | inactive | inactive
2 | CCN1CN(Cc2cccc(NC(=O)c3cccc(Oc4ccccc4)c3)c2)S(=O)(=O)N1CC | inactive | inactive
3 | CCN1CN(Cc2cn(CC(=O)c3ccccc3F)nn2)S(=O)(=O)N1CC | inactive | inactive
4 | CCN1C(=O)N(C(Cc2ccccc2)C(=O)Nc2ccccc2NC(=O)OCC(C)C)S(=O)(=O)N1CC (stereo unspecified) | Active | inactive
5 | CCN1CN(Cc2cccc(NC(=O)c3ccccc3)c2)S(=O)(=O)N1CC | inactive | inactive
6 | CCN1CN(Cc2cccc(NC(=O)CCOC)c2)S(=O)(=O)N1CC | inactive | inactive
7 | CCN1CN(Cc2cccc(NC(=O)NCCc3ccccc3)c2)S(=O)(=O)N1CC | inactive | inactive
8 | CCN1CN(Cc2cn(CC(=O)c3cccs3)nn2)S(=O)(=O)N1CC | inactive | inactive
